Here are results for 14 molecules from ChEMBL document CHEMBL1800044, “Structure-based design of novel boronic acid-based inhibitors of autotaxin” (J Med Chem, 2011).

The assay concerns the target Autotaxin (Homo sapiens, UniProt Q13822). Briefly: Inhibition of 6x-histidine-tagged human recombinant ATX expressed in HEK293 cells assessed as choline release using lysophosphatidylcholine as substrate after 4 hrs by choline release assay. The procedure, abridged: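 Recombinant ATX at 10 nM final (~20 nM in enzyme half) in 50 mM Tris-HCl pH 7.4, 0.01% Triton X-100, inhibitor added in DMSO. LPC (18:1) at 40 μM final, buffer with 10 mM MgCl2 and 10 mM CaCl2. Ten concentrations, 0.01–30 μM. Controls were DMSO alone and LPC without enzyme.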
What is called IC50 is the point on the concentration scale where inhibition reaches its midpoint. For `O=C1SC(Cc2ccc(OCc3ccc(B(O)O)cc3)cc2)C(O)N1Cc1ccc(F)cc1` (centres undefined), the IC50 amounted to 1590 nM.
Turning to `O=C1[C@H]2Cc3ccc(OCc4ccc(B(O)O)cc4)cc3CN2C(=O)N1Cc1ccc(F)cc1`, the IC50 amounted to 59 nM.
For `O=C1S/C(=C\c2ccc(/C=C/c3ccc(B(O)O)cc3)cc2)C(=O)N1Cc1ccc(F)cc1`, the IC50 is greater than 5000 nM.
Take `CN1C(=O)N(Cc2ccc(F)cc2)C(=O)/C1=C\c1ccc(OCc2ccc(B(O)O)cc2)cc1`: the IC50 was 5.3 nM.
Take `O=c1sc(Cc2ccc(OCc3ccc(B(O)O)cc3)cc2)cn1Cc1ccc(F)cc1`: the IC50 worked out at 683 nM.
Turning to `CN1C(=O)N(Cc2ccc(F)cc2)C(=O)/C1=C/c1ccc(OCc2ccc(B(O)O)cc2)cc1`, the IC50 came out at 6.7 nM.
Then `O=C1S/C(=C\c2ccc(NCc3ccc(B(O)O)cc3)cc2)C(=O)N1Cc1ccc(F)cc1`, with 8.3 nM.
Then `O=C1N/C(=C\c2ccc(OCc3ccc(B(O)O)cc3)cc2)C(=O)N1Cc1ccc(F)cc1`, with 26 nM; and `O=C1[C@@H]2Cc3ccc(OCc4ccc(B(O)O)cc4)cc3CN2C(=O)N1Cc1ccc(F)cc1`, with 55 nM; and `O=C1C/C(=C\c2ccc(OCc3ccc(B(O)O)cc3)cc2)C(=O)N1Cc1ccc(F)cc1`, with 7.3 nM.
For `O=C(Nc1ccc(B(O)O)cc1)c1ccc(/C=C2\SC(=O)N(Cc3ccc(F)cc3)C2=O)cc1`, the IC50 is 147 nM.
Then `O=C(Nc1ccc(/C=C2\SC(=O)N(Cc3ccc(F)cc3)C2=O)cc1)c1ccc(B(O)O)cc1`, with 10 nM; and `O=C1SC(Cc2ccc(OCc3ccc(B(O)O)cc3)cc2)C(=O)N1Cc1ccc(F)cc1` (centres undefined), with 25 nM; and `O=C(NCc1ccc(B(O)O)cc1)c1ccc(/C=C2\SC(=O)N(Cc3ccc(F)cc3)C2=O)cc1`, with 71 nM.
